The record followed here is ChEMBL document CHEMBL3244034, “Semisynthetic cephalosporins. Synthesis and structure-activity relationships of 7-(1-pyrryl)- and 7-(1-indolyl)acetamidocephalosporin derivatives” (1978).

Assay type in all cases: functional
Experiment [1] concerns Staphylococcus aureus. Nature of the experiment: Antibacterial activity against benzylpenicillin-resistant Staphylococcus aureus after 17 hrs by serial two fold dilution method. Put shortly:
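Agar dilution MIC. Compound was serially diluted twofold in Mueller-Hinton agar. The surface was inoculated with a diluted 18-24-h broth culture […]. Plates were incubated 17 h at 37 °C. MIC was taken as the lowest concentration giving complete or virtually complete inhibition of visible growth.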

Experiment [2] deals with Staphylococcus aureus. In words: Antibacterial activity against Staphylococcus aureus after 17 hrs by serial two fold dilution method. Put shortly:
(§1)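 Agar dilution MIC: compound serially diluted twofold in Mueller-Hinton agar. Plate surfaces were inoculated with a suitably diluted 18-24-h broth culture and incubated 17 h at 37 °C. MIC was read as the lowest concentration giving complete or virtually complete inhibition of visible growth.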

Experiment [3] concerns Staphylococcus epidermidis. In words: Antibacterial activity against Staphylococcus epidermidis after 17 hrs by serial two fold dilution method. Put shortly: as §1
The test system of a further experiment is Enterococcus faecalis. Nature of the experiment: Antibacterial activity against Staphylococcus faecalis after 17 hrs by serial two fold dilution method. The gist of the method: as §1
The test system of another experiment is Streptococcus pneumoniae. Nature of the experiment: Antibacterial activity against Streptococcus pneumoniae after 17 hrs by serial two fold dilution method. Put shortly:
as §1

In a further experiment the test system is Streptococcus pyogenes. In words: Antibacterial activity against Streptococcus pyogenes after 17 hrs by serial two fold dilution method. The gist of the method:
as §1

A further experiment deals with Klebsiella aerogenes. Nature of the experiment: Antibacterial activity against Enterobacter aerogenes after 17 hrs by serial two fold dilution method.
The subject of a further experiment is Enterobacter cloacae. Nature of the experiment: Antibacterial activity against Enterobacter cloacae after 17 hrs by serial two fold dilution method.
The test system of the next experiment is Escherichia coli. In words: Antibacterial activity against Escherichia coli after 17 hrs by serial two fold dilution method. Put shortly:
as §1

For a further experiment, the system named is Klebsiella pneumoniae. Nature of the experiment: Antibacterial activity against Klebsiella pneumoniae after 17 hrs by serial two fold dilution method. Put shortly: as §1
The next experiment has as its system Proteus mirabilis. In words: Antibacterial activity against Proteus mirabilis after 17 hrs by serial two fold dilution method. The gist of the method: as §1
In another experiment the test system is Proteus vulgaris. In words: Antibacterial activity against Proteus vulgaris after 17 hrs by serial two fold dilution method. The gist of the method:
as §1

The test system of the next experiment is Providencia stuartii. Nature of the experiment: Antibacterial activity against Providencia stuartii after 17 hrs by serial two fold dilution method. Put shortly: as §1
The subject of a further experiment is Pseudomonas aeruginosa. In words: Antibacterial activity against Pseudomonas aeruginosa after 17 hrs by serial two fold dilution method. Put shortly:
as §1

The next experiment concerns Salmonella. Nature of the experiment: Antibacterial activity against Salmonella schottmuelleri after 17 hrs by serial two fold dilution method. The gist of the method: as §1

Converted amounts (≈) assume the structure as drawn. Where only a bound is given, the exact number is not on record here.

A word on the MIC: it is the least concentration at which growth counts as inhibited. As to `CCOC(=O)C(C(=O)N[C@@H]1C(=O)N2C(C(=O)O)=C(COC(C)=O)CS[C@H]12)n1cccc1` (some centres not stated), the MIC in the experiment on Staphylococcus aureus [1] was 6.2 µg/mL (≈ 13.7 µM); against Staphylococcus aureus [2] it was 1.6 µg/mL (≈ 3.54 µM); in experiment [3] it was 3.1 µg/mL (≈ 6.87 µM); in the experiment with Enterococcus faecalis it was above 100 µg/mL; in the experiment on Streptococcus pneumoniae, 0.4 µg/mL (≈ 0.886 µM); against Streptococcus pyogenes, 0.4 µg/mL (≈ 0.886 µM). The MIC with Klebsiella aerogenes is 25 µg/mL (≈ 55.4 µM); against Enterobacter cloacae, 25 µg/mL (≈ 55.4 µM); with Escherichia coli, 25 µg/mL (≈ 55.4 µM); against Klebsiella pneumoniae, 25 µg/mL (≈ 55.4 µM); with Proteus mirabilis it was 50 µg/mL (≈ 111 µM); against Proteus vulgaris it was above 100 µg/mL. For the same compound, the MIC against Providencia stuartii is 12.5 µg/mL (≈ 27.7 µM); in the experiment on Pseudomonas aeruginosa it was above 100 µg/mL; in the experiment with Salmonella, 25 µg/mL (≈ 55.4 µM).
Consider `CC(=O)OCC1=C(C(=O)O)N2C(=O)[C@@H](NC(=O)Cn3cccc3)[C@H]2SC1`, for which the MIC was 1.6 µg/mL (≈ 4.22 µM) against Staphylococcus aureus [1]; 0.8 µg/mL (≈ 2.11 µM) in the experiment with Staphylococcus aureus [2]; 3.1 µg/mL (≈ 8.17 µM) in [3]; above 100 µg/mL against Enterococcus faecalis; 0.4 µg/mL (≈ 1.05 µM) with Streptococcus pneumoniae; 0.4 µg/mL (≈ 1.05 µM) against Streptococcus pyogenes. Besides, the MIC in the experiment on Klebsiella aerogenes was above 100 µg/mL; against Enterobacter cloacae it was above 100 µg/mL; in the experiment on Escherichia coli, 6.2 µg/mL (≈ 16.3 µM); against Klebsiella pneumoniae it was 6.2 µg/mL (≈ 16.3 µM); against Proteus mirabilis, 12.5 µg/mL (≈ 32.9 µM); in the experiment on Proteus vulgaris, above 100 µg/mL. The MIC is 50 µg/mL (≈ 132 µM) in the experiment on Providencia stuartii, above 100 µg/mL in the experiment with Pseudomonas aeruginosa and 3.1 µg/mL (≈ 8.17 µM) against Salmonella.
`CC(=O)OCC1=C(C(=O)O)N2C(=O)[C@@H](NC(=O)Cn3cccc3C=O)[C@H]2SC1`: the MIC in the experiment on Staphylococcus aureus [1] was 1.6 µg/mL (≈ 3.93 µM); with Staphylococcus aureus [2], 0.8 µg/mL (≈ 1.96 µM); in experiment [3] it was 3.1 µg/mL (≈ 7.61 µM); against Enterococcus faecalis, above 100 µg/mL; with Streptococcus pyogenes, 0.4 µg/mL (≈ 0.982 µM); with Klebsiella aerogenes, above 100 µg/mL. The MIC with Enterobacter cloacae is above 100 µg/mL; in the experiment on Escherichia coli, 100 µg/mL (≈ 245 µM); in the experiment on Klebsiella pneumoniae it was 50 µg/mL (≈ 123 µM); with Proteus mirabilis, 100 µg/mL (≈ 245 µM); against Proteus vulgaris it was above 100 µg/mL; in the experiment with Providencia stuartii, above 100 µg/mL. The values for the MIC against Pseudomonas aeruginosa and against Salmonella were above 100 µg/mL and 50 µg/mL (≈ 123 µM), respectively.
For `Cc1nnc(SCC2=C(C(=O)O)N3C(=O)[C@@H](NC(=O)Cn4ccc5ccccc54)[C@H]3SC2)s1`, the MIC against Staphylococcus aureus [1] is 0.2 µg/mL (≈ 0.399 µM); in the experiment with Staphylococcus aureus [2] it was 0.1 µg/mL (≈ 0.199 µM); in [3], 0.4 µg/mL (≈ 0.797 µM); against Enterococcus faecalis, above 100 µg/mL; in the experiment with Streptococcus pneumoniae it was at most 0.025 µg/mL; against Streptococcus pyogenes it was 0.05 µg/mL (≈ 0.0997 µM). The MIC against Klebsiella aerogenes is 100 µg/mL (≈ 199 µM); in the experiment on Enterobacter cloacae it was 100 µg/mL (≈ 199 µM); in the experiment with Escherichia coli it was 50 µg/mL (≈ 99.7 µM); in the experiment with Klebsiella pneumoniae, 50 µg/mL (≈ 99.7 µM); against Proteus mirabilis, 50 µg/mL (≈ 99.7 µM); against Proteus vulgaris, above 100 µg/mL. Also, the MIC was 25 µg/mL (≈ 49.8 µM) in the experiment with Providencia stuartii, above 100 µg/mL in the experiment on Pseudomonas aeruginosa and 25 µg/mL (≈ 49.8 µM) against Salmonella.
For the compound `Cn1nnnc1SCC1=C(C(=O)O)N2C(=O)[C@@H](NC(=O)Cn3cccc3C=O)[C@H]2SC1`, the MIC in the experiment on Staphylococcus aureus [1] is 1.6 µg/mL (≈ 3.45 µM); in the experiment on Staphylococcus aureus [2], 0.8 µg/mL (≈ 1.73 µM); in [3], 3.1 µg/mL (≈ 6.69 µM); in the experiment on Enterococcus faecalis it was above 100 µg/mL; in the experiment with Streptococcus pyogenes, 0.2 µg/mL (≈ 0.431 µM); against Klebsiella aerogenes it was 100 µg/mL (≈ 216 µM). Moreover, the MIC in the experiment with Enterobacter cloacae was above 100 µg/mL; with Escherichia coli, 12.5 µg/mL (≈ 27 µM); with Klebsiella pneumoniae it was 12.5 µg/mL (≈ 27 µM); against Proteus mirabilis, 50 µg/mL (≈ 108 µM); against Proteus vulgaris, above 100 µg/mL; against Providencia stuartii, 50 µg/mL (≈ 108 µM). Moreover, the MIC in the experiment with Pseudomonas aeruginosa was above 100 µg/mL; against Salmonella it was 6.2 µg/mL (≈ 13.4 µM).
`Cn1nnnc1SCC1=C(C(=O)O)N2C(=O)[C@@H](NC(=O)Cn3ccc4ccccc43)[C@H]2SC1`: the MIC against Staphylococcus aureus [1] was 0.2 µg/mL (≈ 0.412 µM); against Staphylococcus aureus [2] it was 0.1 µg/mL (≈ 0.206 µM); in experiment [3] it was 0.4 µg/mL (≈ 0.824 µM); against Enterococcus faecalis, above 100 µg/mL; in the experiment with Streptococcus pyogenes, 0.05 µg/mL (≈ 0.103 µM); with Klebsiella aerogenes, 50 µg/mL (≈ 103 µM). In addition, the MIC with Enterobacter cloacae is 50 µg/mL (≈ 103 µM); with Escherichia coli, 12.5 µg/mL (≈ 25.7 µM); with Klebsiella pneumoniae, 12.5 µg/mL (≈ 25.7 µM); with Proteus mirabilis, 50 µg/mL (≈ 103 µM); against Proteus vulgaris, above 100 µg/mL; against Providencia stuartii, 25 µg/mL (≈ 51.5 µM). The MIC was above 100 µg/mL against Pseudomonas aeruginosa and 6.2 µg/mL (≈ 12.8 µM) in the experiment on Salmonella.
